Test results published in PubChem BioAssay.
The source made the active and inactive calls.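 The calls were made as follows, unless noted: active = inhibition above 20% together with a positive visual image hit; inconclusive = visual image hit but inhibition not above 20%; inactive = no visual image hit.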

Experiments:
[1] = inhibitors of TNFa-induced NFkB p65 translocation, primary screen, imaging, HUVEC, MLSMR starter and 10KST1 sets (AID 438); conditions: HUVEC TNFa-induced p65 nuclear translocation; cell count: measured here: nuclei count (cytotoxicity indicator), at 2.08 µM; inhibition: at 2 µM, stronger effect = higher value, 0% TNFa-plus-vehicle, 100% no-TNFa wells;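 also: compound added about 3h40 before a 20 min TNFalpha stimulation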;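 as to inhibition: signal is the nuclear over cytoplasmic p65 intensity ratio per well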
[2] = endothelial E-selectin expression blockers – imaging, HUVEC, immunofluorescence, MLSMR starter and 10KST1 sets, primary screen (AID 487;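 active = visually confirmed hit in the image check and inhibition above 20%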;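 as to inhibition: signal is fraction of cell area covered by stained E-selectin grains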;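 as to nuclei count: 100% = median nuclei count of all wells on the same plate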); conditions: HUVEC TNFalpha-induced E-selectin immunofluorescence imaging, at 2 µM; inhibition: stronger effect = higher value; nuclei count: measured here: cell number, toxicity
[3] = Primary imaging screen for DUSP6 inhibitors that restore phospho-Erk in transfected HeLa cells, chemical complementation (AID 609;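 active = compounds giving at least 50% inhibition in the cell-based MKP-3 phosphatase rescue imaging test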;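 as to inhibition: phospho-Erk level distribution per well compared with pooled transfected vehicle control wells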); conditions: HeLa MKP-3 transfected, phospho-Erk imaging KS statistic, at 10 µM, cells stimulated with TPA for 15 min
[4] = biological target: Dual specificity protein phosphatase 6 (Homo sapiens) (UniProt Q16828); experiment: as above; conditions: HeLa MKP-3 transfected, phospho-Erk imaging KS statistic; at 10 µM; stronger effect = higher value; cells stimulated with TPA for 15 min
[5] = biological target: Voltage-gated potassium channel subunit beta-2 (Rattus norvegicus) (UniProt P62483); experiment: inhibitors of rat Kvbeta2 reductase activity – biochemical, NADPH fluorescence, primary screen (AID 622;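 active = fluorescence slope higher than the sample average by over 3 SD, cut at about -0.22 in these data, passing the limit was not always enough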;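 also: slope of raw intensity against log time taken from 70 to 1610 s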); conditions: recombinant KvBeta, 4-cyanobenzaldehyde reduction, at 10 µM, stronger effect = higher value
[6] = biological target: Voltage-gated potassium channel subunit beta-2 (Rattus norvegicus) (UniProt P62483); experiment: enhancers of rat Kvbeta2 NADPH turnover – biochemical, NADPH fluorescence, primary screen (AID 623;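 active = NADPH fluorescence slope more negative than the mean of all samples by about 3 SD, 99.7% confidence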;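 also: fluorescence intensity change per second fitted from 20 to 320 s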); conditions: Recombinant KvBeta, NADPH fluorescence decrease slope, 10 min; at 10 µM; stronger effect = lower value
[7] = biological target: Muscarinic acetylcholine receptor M4 (Homo sapiens) (UniProt P08173); experiment: M4-linked GIRK flux change, two-sided – cell-based, HEK293 M4/GIRK, thallium flux, BTC-AM, M4 allosteric agonist project, primary screen (AID 625;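 active = fluorescence slope after compound addition differing from the mean of all tested samples at 99.7% confidence, mostly higher but some lower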;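 also: thallium influx through GIRK channels coupled to M4 in HEK293 cells with BTC-AM dye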); conditions: at 10 µM, actives lie on both sides
Procedure, shortened: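 Material – HEK293 cells with M4 receptor and GIRK channels · Buffer or medium – pH 7.3 thallium assay buffer · Doses – one dose, 10 µM final · Timing – cells overnight at 37 °C, BTC-AM loading 1 h, reads 2 min total · Measured by – kinetic fluorescence with BTC-AM dye · Controls – carbachol and DMSO controls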

[8] = inhibitors of larval lipid processing in zebrafish, primary screen, whole organism, PED6 fluorescence, gall bladder and intestine (AID 686;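 active = a full or partial loss of lipid-probe fluorescence in the fish gall bladder, intestine or both, judged by eye; inactive = no fluorescence loss, or compound toxic to the fish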;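 also: larvae 5 to 7 days old with five fish per well; signal comes from phospholipase A2 cleavage of quenched PED6 carried via bile; overnight exposure to compound and PED6 before scoring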); conditions: Zebrafish larvae PED6 lipid processing, fluorescence scoring; screened at 20 µM (by protocol)
Procedure, shortened: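 system = live zebrafish larvae aged 5-7 days, whole organism | probe or stimulus = ingested quenched lipid PED6 at 100 nM | doses = 20 µM single dose | timing = overnight exposure | detection = fluorescence microscopy with visual scoring of gall bladder and intestine | read-out = visual per-well fluorescence inhibition score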

[9] = loss of swimming-algae plug formation – whole organism, Chlamydomonas reinhardtii, WT vs cilia-less mutant, absorbance, 96-well, primary screen (AID 463189;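 active = inhibition at or above 50% relative to wild type and mutant plate controls; inactive = inhibition below 50%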;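 also: 0% = wild type cc124 cells in DMSO and 100% = ciliumless bld1 mutant cells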); conditions: Chlamydomonas reinhardtii gravitaxis, OD600 absorbance, 2 days; at 10 µM; stronger effect = higher value
[10] = measured here: cell density z-score
[11] = measured here: nuclear c-Myc green intensity z-score
[12] = measured here: nuclear pErk red intensity z-score, stronger effect = higher value

Sequence of Dual specificity protein phosphatase 6 (Homo sapiens) (Q16828 whole entry, looked up): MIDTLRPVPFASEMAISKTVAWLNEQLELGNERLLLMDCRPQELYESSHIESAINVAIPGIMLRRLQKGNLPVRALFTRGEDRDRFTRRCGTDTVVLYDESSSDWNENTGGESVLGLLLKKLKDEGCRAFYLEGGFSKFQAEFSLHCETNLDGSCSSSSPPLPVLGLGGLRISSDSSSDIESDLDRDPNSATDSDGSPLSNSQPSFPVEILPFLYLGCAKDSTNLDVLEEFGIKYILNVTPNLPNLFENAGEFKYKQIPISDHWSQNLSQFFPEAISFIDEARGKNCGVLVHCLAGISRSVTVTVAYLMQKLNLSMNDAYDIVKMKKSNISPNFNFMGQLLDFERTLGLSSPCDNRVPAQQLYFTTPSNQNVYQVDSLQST
Sequence of Voltage-gated potassium channel subunit beta-2 (Rattus norvegicus) (P62483 whole entry, looked up): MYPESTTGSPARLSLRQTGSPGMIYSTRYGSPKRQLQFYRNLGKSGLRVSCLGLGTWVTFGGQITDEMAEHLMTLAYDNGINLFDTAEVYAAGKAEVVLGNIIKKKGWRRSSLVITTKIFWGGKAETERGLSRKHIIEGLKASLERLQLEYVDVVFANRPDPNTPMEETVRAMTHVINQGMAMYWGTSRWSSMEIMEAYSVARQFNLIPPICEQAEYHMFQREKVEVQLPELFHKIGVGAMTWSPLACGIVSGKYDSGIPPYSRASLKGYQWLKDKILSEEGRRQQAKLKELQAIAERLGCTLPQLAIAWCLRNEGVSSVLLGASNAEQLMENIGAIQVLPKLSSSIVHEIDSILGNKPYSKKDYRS
Sequence of Muscarinic acetylcholine receptor M4 (Homo sapiens) (P08173 whole entry, looked up): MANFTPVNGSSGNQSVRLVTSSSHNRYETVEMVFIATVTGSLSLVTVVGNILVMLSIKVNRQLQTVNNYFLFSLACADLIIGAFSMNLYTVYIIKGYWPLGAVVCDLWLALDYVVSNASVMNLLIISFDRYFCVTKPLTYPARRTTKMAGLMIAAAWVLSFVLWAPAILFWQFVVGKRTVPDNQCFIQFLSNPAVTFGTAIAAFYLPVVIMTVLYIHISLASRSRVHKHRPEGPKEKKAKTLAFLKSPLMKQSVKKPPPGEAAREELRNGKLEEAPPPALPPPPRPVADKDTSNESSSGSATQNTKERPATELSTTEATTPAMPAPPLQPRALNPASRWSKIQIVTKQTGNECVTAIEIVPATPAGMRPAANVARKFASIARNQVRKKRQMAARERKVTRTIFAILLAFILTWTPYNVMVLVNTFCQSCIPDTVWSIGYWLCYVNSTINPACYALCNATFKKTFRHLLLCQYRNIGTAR

With O=C(O)c1ccc(C2CCCCC2)cn1 the cell count [1] was 532, the inhibition [1] was 0.5% (inactive) and the inhibition [2] was -129% (inactive). It also gave a nuclei count [2] of 197%, a z-score [3, 10] of -1.16 and a z-score [3, 11] of 0.871. The z-score [3, 12] was -1.14, the inhibition [4] was 3.97% (inactive) and the fluorescence slope [5] was -0.444 (inactive). The NADPH fluorescence slope [6] was -4.4e-05 (inactive), the fluorescence slope [7] was 0.00555 (inactive) and the outcome [8] was “inactive”. For the same molecule, the inhibition [9] was -1.91% (inactive).

With CCCCCNc1nc(N2CCCC2)c2c(c1C#N)CCN(C)C2 the cell count [1] was 596, the inhibition [1] was 8.1% (inactive) and the inhibition [2] was -52.3% (inactive). For the same molecule, the nuclei count [2] was 146%, the z-score [3, 10] was -0.626 and the z-score [3, 11] was 0.142. For the same molecule, the z-score [3, 12] was -0.491, the inhibition [4] was -9.53% (inactive) and the fluorescence slope [5] was -0.446 (inactive). The NADPH fluorescence slope [6] was -8.3e-05 (inactive), the fluorescence slope [7] was 0.0037 (inactive) and the outcome [8] was “inactive”. The inhibition [9] was 165% (active).

In the case of COc1cc2c(cc1OC)C1(CCCC1)C(N)=C2C#N, the cell count [1] is reported as 374, the inhibition [1] is reported as 2.5% (inactive) and the inhibition [2] is reported as 36.9% (inactive). It also gave a nuclei count [2] of 104%, a z-score [3, 10] of -0.0432 and a z-score [3, 11] of -0.638. For the same molecule, the z-score [3, 12] was 1.42, the inhibition [4] was 17.4% (inactive) and the fluorescence slope [5] was -0.437 (inactive). For the same molecule, the NADPH fluorescence slope [6] was -0.000121 (inactive), the fluorescence slope [7] was 0.00412 (inactive) and the outcome [8] was “inactive”. The inhibition [9] was 2.1% (inactive).

For COc1ccccc1-c1c(C)oc2c(CN3CCN(C)CC3)c(O)ccc2c1=O, the cell count [1] was 672, the inhibition [1] was -0.2% (inactive) and the inhibition [2] was -20.6% (inactive). For the same molecule, the nuclei count [2] was 150%, the z-score [3, 10] was 0.0584 and the z-score [3, 11] was -0.255. For the same molecule, the z-score [3, 12] was -0.66, the inhibition [4] was 14.7% (inactive) and the fluorescence slope [5] was -0.0259 (inactive). The NADPH fluorescence slope [6] was 1.6e-05 (inactive), the fluorescence slope [7] was 0.00509 (inactive) and the outcome [8] was “inactive”. For the same molecule, the inhibition [9] was -5.96% (inactive).

In the case of COCCCn1cnc2c(c1=O)c1nc3ccccc3nc1n2CCc1ccccc1, the cell count [1] is reported as 607, the inhibition [1] is reported as -6.7% (inactive) and the inhibition [2] is reported as 10.3% (inactive). For the same molecule, the nuclei count [2] was 115%, the z-score [3, 10] was -3.3 and the z-score [3, 11] was 0.876. For the same molecule, the z-score [3, 12] was 0.579, the inhibition [4] was 1.63% (inactive) and the fluorescence slope [5] was -0.492 (inactive). For the same molecule, the NADPH fluorescence slope [6] was -4.8e-05 (inactive), the fluorescence slope [7] was 0.00438 (inactive) and the outcome [8] was “inactive”. For the same molecule, the inhibition [9] was 12.1% (inactive).

With CCN(CC)CCCN1C(=O)C(=O)/C(=C(/O)c2ccc3c(c2)CC(C)O3)C1c1cccnc1 (centres undefined) the cell count [1] was 574, the inhibition [1] was -10.8% (inactive) and the inhibition [2] was 68% (inactive). For the same molecule, the nuclei count [2] was 83.2%, the z-score [3, 10] was -1.33 and the z-score [3, 11] was 0.323. The z-score [3, 12] was 0.536, the inhibition [4] was 6.04% (inactive) and the fluorescence slope [5] was -0.502 (inactive). For the same molecule, the NADPH fluorescence slope [6] was -2.4e-05 (inactive), the fluorescence slope [7] was 0.00627 (inactive) and the outcome [8] was “inactive”. The inhibition [9] was 13.2% (inactive).

In the case of CCN1CCc2c(C#N)c(N3CCCCC3)nc(N3CCOCC3)c2C1, the cell count [1] is reported as 567, the inhibition [1] is reported as -7.1% (inactive) and the inhibition [2] is reported as -95.8% (inactive). It also gave a nuclei count [2] of 149%, a z-score [3, 10] of 0.15 and a z-score [3, 11] of -1.22. For the same molecule, the z-score [3, 12] was 1.09, the inhibition [4] was -2.09% (inactive) and the fluorescence slope [5] was -0.46 (inactive). The NADPH fluorescence slope [6] was -7.6e-05 (inactive), the fluorescence slope [7] was 0.00491 (inactive) and the outcome [8] was “inactive”. For the same molecule, the inhibition [9] was 20.3% (inactive).

For CCOC(=O)C1=C(C)NC(=O)C1CC(=O)Nc1ccccc1 (centres undefined), the cell count [1] was 377, the inhibition [1] was -4.8% (inactive) and the inhibition [2] was -73.4% (inactive). It also gave a nuclei count [2] of 139%, a z-score [3, 10] of -0.173 and a z-score [3, 11] of 0.561. The z-score [3, 12] was 0.408, the inhibition [4] was 3.42% (inactive) and the fluorescence slope [5] was -0.443 (inactive). The NADPH fluorescence slope [6] was -0.000122 (inactive), the fluorescence slope [7] was 0.00567 (inactive) and the outcome [8] was “inactive”. The inhibition [9] was -5.87% (inactive).

In the case of CC1(C(=O)CSc2nc3ccccc3[nH]2)CCC(=O)O1 (centres undefined), the cell count [1] is reported as 631, the inhibition [1] is reported as -2% (inactive) and the inhibition [2] is reported as -8.2% (inactive). The nuclei count [2] was 115%, the z-score [3, 10] was -2.03 and the z-score [3, 11] was -0.005. For the same molecule, the z-score [3, 12] was -0.394, the inhibition [4] was -13.3% (inactive) and the fluorescence slope [5] was -0.508 (inactive). The NADPH fluorescence slope [6] was -1.8e-05 (inactive), the fluorescence slope [7] was 0.0059 (inactive) and the outcome [8] was “inactive”. For the same molecule, the inhibition [9] was 0.18% (inactive).

In the case of Cc1cccc(OCCN2CSC(=S)N(C)C2)c1, the cell count [1] is reported as 542, the inhibition [1] is reported as -14.5% (inactive) and the inhibition [2] is reported as -138% (inactive). For the same molecule, the nuclei count [2] was 129%, the z-score [3, 10] was 0.0536 and the z-score [3, 11] was -1.14. For the same molecule, the z-score [3, 12] was 0.0169, the inhibition [4] was 9.42% (inactive) and the fluorescence slope [5] was -0.494 (inactive). The NADPH fluorescence slope [6] was -7.6e-05 (inactive), the fluorescence slope [7] was 0.0046 (inactive) and the outcome [8] was “inactive; toxic”. For the same molecule, the inhibition [9] was 45.3% (inactive).

In the case of CCC(=NC(CC)CO)C1=C(O)CC(C)(C)CC1=O (centres undefined), the cell count [1] is reported as 686, the inhibition [1] is reported as -11.6% (inactive) and the inhibition [2] is reported as -103% (inactive). The nuclei count [2] was 171%, the z-score [3, 10] was 0.537 and the z-score [3, 11] was -0.145. For the same molecule, the z-score [3, 12] was 1.26, the inhibition [4] was -13.3% (inactive) and the fluorescence slope [5] was -0.519 (inactive). The NADPH fluorescence slope [6] was -8.5e-05 (inactive), the fluorescence slope [7] was 0.00583 (inactive) and the outcome [8] was “inactive”. The inhibition [9] was -0.04% (inactive).

With CC(C)CN1C(=O)c2ccc(C(=O)Nc3ccccn3)cc2C1=O the cell count [1] was 669, the inhibition [1] was -5.4% (inactive) and the inhibition [2] was 50% (inactive). For the same molecule, the nuclei count [2] was 136%, the z-score [3, 10] was -1.42 and the z-score [3, 11] was 1.32. For the same molecule, the z-score [3, 12] was -0.345, the inhibition [4] was -11.4% (inactive) and the fluorescence slope [5] was -0.495 (inactive). For the same molecule, the NADPH fluorescence slope [6] was -4.7e-05 (inactive), the fluorescence slope [7] was 0.00831 (inactive) and the outcome [8] was “inactive”. The inhibition [9] was -7.05% (inactive).

With Cn1c(NCc2ccccc2)nc2c1c(=O)n(Cc1ccc(Br)cc1)c(=O)n2C the cell count [1] was 696, the inhibition [1] was -21.9% (inactive) and the inhibition [2] was -78.3% (inactive). The nuclei count [2] was 171%, the z-score [3, 10] was 0.333 and the z-score [3, 11] was 0.526. For the same molecule, the z-score [3, 12] was 0.876, the inhibition [4] was 13.9% (inactive) and the fluorescence slope [5] was -0.47 (inactive). For the same molecule, the NADPH fluorescence slope [6] was -5.2e-05 (inactive), the fluorescence slope [7] was 0.00559 (inactive) and the outcome [8] was “inactive”. The inhibition [9] was 36.1% (inactive).
